Tests used:
[1] = system: Homo sapiens; assay: Unbound clearance in healthy human at 8 mg/kg, iv administered as 30 mins infusion every 24 hrs measured on day 14; assay type: ADME, organism-based; parameters: dose 8 mg/kg, route intravenous; settings: in vivo
[2] = Half life in healthy human subjects at 6 mg/kg, iv administered as 30 mins infusion every 24 hrs measured on day 1; assay type: ADME, organism-based; parameters: dose 6 mg/kg, route intravenous; settings: in vivo
[3] = Clearance in young healthy human at 4 mg/kg, iv administered as single dose 30 mins infusion; assay type: ADME, organism-based; parameters: dose 4 mg/kg, route intravenous; settings: in vivo
[4] = Apparent volume of distribution during terminal phase in healthy human subjects at 12 mg/kg, iv administered as 30 mins infusion every 24 hrs measured on day 1; assay type: ADME, organism-based; parameters: dose 12 mg/kg, route intravenous; settings: in vivo
[5] = AUC (0 to infinity) in healthy human at 8 mg/kg, iv administered as 30 mins infusion every 24 hrs measured on day 7; assay type: ADME, organism-based; parameters: dose 8 mg/kg, route intravenous, time infinity; settings: plasma
[6] = Half life in moderately obese adult human at 4 mg/kg, iv administered as single dose 30 mins infusion; assay type: ADME, organism-based; parameters: dose 4 mg/kg, route intravenous; settings: in vivo
[7] = Volume of distribution at steady state in morbidly obese adult human at 4 mg/kg, iv administered as single dose 30 mins infusion; assay type: ADME, organism-based; parameters: dose 4 mg/kg, route intravenous; settings: in vivo, read-out: Vdss
[8] = AUC (0 to infinity) in healthy human at 4 mg/kg, iv administered as single dose 30 mins infusion; assay type: ADME, organism-based; parameters: time infinity, dose 4 mg/kg, route intravenous; settings: plasma
[9] = Half life in adult human subjects at 6 mg/kg, iv administered as single dose 30 mins infusion; assay type: ADME, organism-based; parameters: dose 6 mg/kg, route intravenous; settings: in vivo
[10] = Apparent volume of distribution during terminal phase in healthy human at 4 mg/kg, iv administered as 30 mins infusion every 24 hrs measured on day 1; assay type: ADME, organism-based; parameters: dose 4 mg/kg, route intravenous; settings: in vivo
[11] = Clearance in healthy human subjects at 6 mg/kg, iv administered as 30 mins infusion every 24 hrs measured on day 4; assay type: ADME, organism-based; parameters: dose 6 mg/kg, route intravenous; settings: in vivo
[12] = Renal clearance in healthy adult human at 6 mg/kg, iv administered as single dose 30 mins infusion; assay type: ADME, organism-based, Kidney; parameters: dose 6 mg/kg, route intravenous; settings: in vivo, read-out: CL_renal (converted)
[13] = AUC (0 to infinity) in healthy human subjects at 12 mg/kg, iv administered as 30 mins infusion every 24 hrs measured on day 14; assay type: ADME, organism-based; parameters: time infinity, dose 12 mg/kg, route intravenous; settings: plasma
[14] = Cmax in healthy human at 6 mg/kg, iv administered as 30 mins infusion every 24 hrs measured on day 7; assay type: ADME, organism-based; parameters: dose 6 mg/kg, route intravenous; settings: in vivo
[15] = Clearance in nonobese human subjects at 4 mg/kg, iv administered as single dose 30 mins infusion; assay type: ADME, organism-based; parameters: dose 4 mg/kg, route intravenous; settings: in vivo
[16] = Half life in healthy human at 6 mg/kg, iv administered as 30 mins infusion every 24 hrs measured on day 7; assay type: ADME, organism-based; parameters: dose 6 mg/kg, route intravenous; settings: in vivo
[17] = Apparent volume of distribution during terminal phase in healthy human subjects at 8 mg/kg, iv administered as 30 mins infusion every 24 hrs measured on day 4; assay type: ADME, organism-based; parameters: dose 8 mg/kg, route intravenous; settings: in vivo
[18] = Half life in healthy human at 6 mg/kg, iv administered as 30 mins infusion every 24 hrs measured on day 1; assay type: ADME, organism-based; parameters: dose 6 mg/kg, route intravenous; settings: in vivo
[19] = Cmax in healthy human subjects at 12 mg/kg, iv administered as 30 mins infusion every 24 hrs measured on day 14; assay type: ADME, organism-based; parameters: dose 12 mg/kg, route intravenous; settings: in vivo
[20] = Drug excretion in morbidly obese adult human urine assessed as unchanged drug at 4 mg/kg, iv administered as single dose 30 mins infusion; assay type: ADME, organism-based; parameters: dose 4 mg/kg, route intravenous; settings: read-out: Drug uptake
[21] = Half life in old healthy human at 4 mg/kg, iv administered as single dose 30 mins infusion; assay type: ADME, organism-based; parameters: dose 4 mg/kg, route intravenous; settings: in vivo
[22] = Half life in healthy human subjects at 8 mg/kg, iv administered as 30 mins infusion every 24 hrs measured on day 4; assay type: ADME, organism-based; parameters: dose 8 mg/kg, route intravenous; settings: in vivo
[23] = Cmax in nonobese human at 4 mg/kg, iv administered as single dose 30 mins infusion; assay type: ADME, organism-based; parameters: dose 4 mg/kg, route intravenous; settings: in vivo
[24] = Apparent volume of distribution during terminal phase in healthy human subjects at 12 mg/kg, iv administered as 30 mins infusion every 24 hrs measured on day 14; assay type: ADME, organism-based; parameters: dose 12 mg/kg, route intravenous; settings: in vivo
[25] = Cmax in young healthy human at 4 mg/kg, iv administered as single dose 30 mins infusion; assay type: ADME, organism-based; parameters: dose 4 mg/kg, route intravenous; settings: in vivo
[26] = Apparent volume of distribution in young healthy human at 4 mg/kg, iv administered as single dose 30 mins infusion; assay type: ADME, organism-based; parameters: dose 4 mg/kg, route intravenous; settings: in vivo
[27] = AUC (0 to infinity) in healthy human subjects at 10 mg/kg, iv administered as 30 mins infusion every 24 hrs measured on day 1; assay type: ADME, organism-based; parameters: time infinity, dose 10 mg/kg, route intravenous; settings: plasma
[28] = Drug excretion in young healthy human urine assessed as unchanged drug at 4 mg/kg, iv administered as single dose 30 mins infusion; assay type: ADME, organism-based; parameters: dose 4 mg/kg, route intravenous; settings: read-out: Drug uptake
[29] = Renal clearance in adult human with hepatic impairment at 6 mg/kg, iv administered as single dose 30 mins infusion; assay type: ADME, organism-based, Kidney; parameters: dose 6 mg/kg, route intravenous; settings: in vivo, read-out: CL_renal (converted)
[30] = Cmax in healthy human subjects at 10 mg/kg, iv administered as 30 mins infusion every 24 hrs measured on day 14; assay type: ADME, organism-based; parameters: dose 10 mg/kg, route intravenous; settings: in vivo
[31] = Half life in healthy human at 8 mg/kg, iv administered as 30 mins infusion every 24 hrs measured on day 1; assay type: ADME, organism-based; parameters: dose 8 mg/kg, route intravenous; settings: in vivo
[32] = Plasma concentration in cancer patient with neutropenic fever at 6 mg/kg, iv administered as 30 mins infusion every 24 hrs measured after 24 hrs; assay type: ADME, organism-based; parameters: dose 6 mg/kg, route intravenous; settings: human
Method in brief: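 29 adult oncology patients with neutropenic fever received 6 mg/kg (total body weight) daptomycin as a 30-min IV infusion every 24 h. Plasma was sampled predose, at end of infusion, and 0.5, 1, 2, 4, 8, 12 and 24 h after infusion start. Total drug was measured by validated HPLC (linear 1–100 μg/ml, detection limit 1 μg/ml). Tmax was the observed value, analysed noncompartmentally.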

[33] = Half life in healthy human subjects at 12 mg/kg, iv administered as 30 mins infusion every 24 hrs measured on day 14; assay type: ADME, organism-based; parameters: dose 12 mg/kg, route intravenous; settings: in vivo
[34] = AUC (0 to infinity) in healthy human subjects at 6 mg/kg, iv administered as 30 mins infusion every 24 hrs measured on day 4; assay type: ADME, organism-based; parameters: time infinity, dose 6 mg/kg, route intravenous; settings: plasma
[35] = Mean residence time in adult human subjects at 6 mg/kg, iv administered as single dose 30 mins infusion; assay type: ADME, organism-based; parameters: dose 6 mg/kg, route intravenous; settings: in vivo
[36] = Renal clearance in morbidly obese adult human at 4 mg/kg, iv administered as single dose 30 mins infusion; assay type: ADME, organism-based, Kidney; parameters: dose 4 mg/kg, route intravenous; settings: in vivo, read-out: CL_renal (converted)
[37] = Clearance in healthy human subjects at 6 mg/kg, iv administered as 30 mins infusion every 24 hrs measured on days 1-3; assay type: ADME, organism-based; parameters: dose 6 mg/kg, route intravenous; settings: in vivo
[38] = Clearance in healthy human subjects at 10 mg/kg, iv administered as 30 mins infusion every 24 hrs measured on day 1; assay type: ADME, organism-based; parameters: dose 10 mg/kg, route intravenous; settings: in vivo
[39] = Clearance in healthy adult human at 6 mg/kg, iv administered as single dose 30 mins infusion; assay type: ADME, organism-based; parameters: dose 6 mg/kg, route intravenous; settings: in vivo
[40] = Volume of distribution at steady state in adult human with hepatic impairment at 6 mg/kg, iv administered as single dose 30 mins infusion; assay type: ADME, organism-based; parameters: dose 6 mg/kg, route intravenous; settings: in vivo, read-out: Vdss
[41] = AUC (0 to infinity) in moderately obese adult human at 4 mg/kg, iv administered as single dose 30 mins infusion; assay type: ADME, organism-based; parameters: time infinity, dose 4 mg/kg, route intravenous; settings: plasma
[42] = Apparent volume of distribution during terminal phase in healthy human subjects at 10 mg/kg, iv administered as 30 mins infusion every 24 hrs measured on day 14; assay type: ADME, organism-based; parameters: dose 10 mg/kg, route intravenous; settings: in vivo
[43] = Cmax in healthy human at 4 mg/kg, iv administered as 30 mins infusion every 24 hrs measured on day 7; assay type: ADME, organism-based; parameters: dose 4 mg/kg, route intravenous; settings: in vivo
[44] = Cmax in healthy human subjects at 8 mg/kg, iv administered as 30 mins infusion every 24 hrs measured on day 4; assay type: ADME, organism-based; parameters: dose 8 mg/kg, route intravenous; settings: in vivo
[45] = Cmax in healthy human at 8 mg/kg, iv administered as 30 mins infusion every 24 hrs measured on day 7; assay type: ADME, organism-based; parameters: dose 8 mg/kg, route intravenous; settings: in vivo

## CCCCCCCCCC(=O)N[C@@H](Cc1c[nH]c2ccccc12)C(=O)N[C@H](CC(N)=O)C(=O)N[C@@H](CC(=O)O)C(=O)N[C@@H]1C(=O)NCC(=O)N[C@@H](CCCN)C(=O)N[C@@H](CC(=O)O)C(=O)N[C@H](C)C(=O)N[C@@H](CC(=O)O)C(=O)NCC(=O)N[C@H](CO)C(=O)N[C@@H]([C@H](C)CC(=O)O)C(=O)N[C@@H](CC(=O)c2ccccc2N)C(=O)O[C@@H]1C
[1]
  CL: 0.745 mL/min/kg
[2]
  half-life: 7.5 h
[3]
  clearance: 0.252 mL/min/kg
[4]
  Vd: 0.111 L/kg
[5]
  AUC(0-inf): 1130 µg·h/mL
[6]
  half-life: 7.34 h
[7]
  Vd: 0.18 L/kg
[8]
  AUC(0-inf): 530 µg·h/mL
[9]
  half-life: 9.44 h
[10]
  Vd: 0.101 L/kg
[11]
  clearance: 0.152 mL/min/kg
[12]
  CL renal at 0.5 h: 0.064 mL/min/kg
[13]
  AUC(0-inf): 1290 µg·h/mL
[14]
  Cmax: 98.6 µg/mL
[15]
  clearance: 0.2 mL/min/kg
[16]
  half-life: 8.9 h
[17]
  Vd: 0.101 L/kg
[18]
  half-life: 7.8 h
[19]
  Cmax: 182 µg/mL
[20]
  dose excreted at 0.5 h: 42.7%
[21]
  half-life: 11.8 h
[22]
  half-life: 8.3 h
[23]
  Cmax: 53.2 µg/mL
[24]
  Vd: 0.0992 L/kg
[25]
  Cmax: 42.3 µg/mL
[26]
  Vd: 0.15 L/kg
[27]
  AUC(0-inf): 1010 µg·h/mL
[28]
  dose excreted at 0.5 h: 42.3%
[29]
  CL renal at 0.5 h: 0.0608 mL/min/kg
[30]
  Cmax: 139 µg/mL
[31]
  half-life: 9.6 h
[32]
  concentration at 24 h: 5.67 µg/mL
[33]
  half-life: 7.9 h
[34]
  AUC(0-inf): 632 µg·h/mL
[35]
  MRT: 12.4 h
[36]
  CL renal at 0.5 h: 0.134 mL/min/kg
[37]
  clearance: 0.158 mL/min/kg
[38]
  clearance: 0.165 mL/min/kg
[39]
  clearance: 0.171 mL/min/kg
[40]
  Vd: 0.08 L/kg
[41]
  AUC(0-inf): 421 µg·h/mL
[42]
  Vd: 0.0858 L/kg
[43]
  Cmax: 57.8 µg/mL
[44]
  Cmax: 123 µg/mL
[45]
  Cmax: 133 µg/mL
